High-throughput results deposited in PubChem BioAssay by The Scripps Research Institute Molecular Screening Center.
Only some compounds are listed: those with a hit (about 1.6% of all), similar ones and a draw of the others.
LEDGF integ inh: blocks HIV-1 LEDGF/p75-dependent DNA integration; AID 743269; TR-FRET IN-LEDGF/p75 DNA integration, Eu/Cy5; 370,000 compounds, 0.64% hits; inhibition, % at 3.7 µM;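 active = inhibition above the screen-wide mean plus 3 SD, cut at about 13% in these data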;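 note: signal is the Cy5 over europium emission ratio at 671 and 618 nm; 0% = plate median of compound wells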
TDP2 absorb: TDP2 (human) inhibition, absorbance primary screen. O95551. recombinant TDP2, T5PNP hydrolysis, p-nitrophenol absorbance 415 nm. inhibition, % at 12.8 µM. 370,000 compounds, 0.34% hits;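 active = inhibition above the mean of all tested compounds plus 3 SD, set per campaign, cut at about 25% in these data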;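 note: 0% = DMSO with enzyme and 100% = buffer with substrate but no TDP2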
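Test system: human TDP2 enzyme; Input: 120 nM TDP2 per well; Buffer or medium: Mg2+-containing Tris-HCl buffer, pH 7.5; Reagent: 5 mM T5PNP; Dosing: 12.8 µM single point, 1% DMSO; Incubation: reaction 2 h, 37 °C; Detection: p-Nitrophenol epi absorbance; Read-out: % inhibition relative to enzyme-containing and enzyme-free wells; Replicates: single well per compound.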
UHRF1 MBD2 ctr: blocks human UHRF1 binding to methylated DNA. Q96T88. UHRF1 binding to methylated oligo, TR-FRET. inhibition, % at 4.4 µM. 370,000 compounds, 0.75% hits. AID 687016;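 note: UHRF1 SRA domain binding a hemimethylated CpG hairpin DNA probe; 0% = median of test compound wells and 100% = reference inhibitor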
MBD2 DNA inh: inhibitors of human MBD2 binding to methylated oligonucleotide. TR-FRET. 370,000 compounds, 0.31% hits. AID 686964. inhibition, % at 4.4 µM; in the data active = inhibition above about 13%
UHRF1 ctr MBD2: counter-screen for MBD2 inhibitors: human UHRF1 methylated DNA binding inhibitors; 1,000 compounds, 25% hits; shares compounds with MBD2 DNA inh; inhibition, % at 4.4 µM; UHRF1 binding to methylated oligonucleotide, TR-FRET;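 note: UHRF1 SRA domain binding a labeled hemimethylated CpG hairpin DNA; 0% = vehicle only and 100% = reference inhibitor with vehicle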
MBD2 confirm: confirmation of human MBD2-DBD methylated oligonucleotide binding inhibitors; inhibition, % at 4.4 µM; 1,000 compounds, 26% hits; TR-FRET MBD2-DBD binding to methylated oligonucleotide; shares compounds with MBD2 DNA inh; in the data active = inhibition above about 14%
* marks the source's active call; other numbers are inactive results. Cut-off read from the data, not from the text of the source, unless noted: active = inhibition above about 21%; inactive = the rest.

SMILES | LEDGF integ inh | TDP2 absorb | UHRF1 MBD2 ctr | MBD2 DNA inh | others
Cc1cc2c(C(C)C)c(O)c(O)c(C=O)c2c(O)c1-c1c(C)cc2c(C(C)C)c(O)c(O)c(C=O)c2c1O | 66* | 7 | -4 | -7
CN1C(=O)N(C)C(=O)C2(Sc3ccccc3C2=O)C1=O | 29* | 27* | 3 | 5
C=CCn1c(O)c(C=Nc2ccc(F)cc2)c(=O)[nH]c1=O | -4 | 8 | -2 | -5
O=C(C[N+]12CCC(CC1)C(CO)C2)c1ccc([N+](=O)[O-])cc1 (stereo not given) | -1 | -4 | 29* | 4
O=S(=O)(c1ccc2ccccc2c1)N1Cc2cc(Br)ccc2-n2nncc2C1 | -1 | 0 | 2 | 2
O=C(O)Cn1cc(/C=C2\C(=O)NC(=O)N(Cc3ccco3)C2=O)c2ccccc21 | 86* | 11 | 85* | 25* | UHRF1 ctr MBD2=56*;MBD2 confirm=18*
O=C(c1ccc(Cl)cc1)C1CCCN(Cc2ccc3ncccc3c2)C1 (stereo not given) | -4 | -7 | 25* | 15* | UHRF1 ctr MBD2=8;MBD2 confirm=2
C#C[C@]1(O)CCC2C3CCC4=C/C(=N/OCC(=O)NC(C)C(=O)NC(CCSC)C(=O)O)CC[C@]4(C)C3CC[C@@]21C (stereo not given in full) | 10 | -8 | 5 | 44* | UHRF1 ctr MBD2=4;MBD2 confirm=3
CC(=O)N1Cc2cnnn2-c2ccccc2C1(C#N)Cc1ccccc1 (stereo not given) | -1 | 8 | -1 | 29* | UHRF1 ctr MBD2=7;MBD2 confirm=5
CCC1(c2ccccc2)C(=O)N(C)C(=O)N(C)C1=O | -3 | -4 | 1 | 1
O=C(COc1ccccc1)N1CCN(C/C=C/c2ccccc2)CC1 | -4 | -9 | -3 | 4
CC1=NN(c2ccccc2)C(=O)C1/C=C1\C(=O)NC(=O)N(c2cc(C)cc(C)c2)C1=O (stereo not given) | 5 | 20 | -5 | -8
C[C@@H]1CNCCN1c1ccc(N2CC[C@H](O)C2)c(C#N)c1 | -5 | 1 | -4 | -2
CC[N+](C)(CC)CCCCOc1ccc2c(c1)C(=O)c1cc(OCCCC[N+](C)(CC)CC)ccc1-2 | 0 | 17 | 41* | 17* | UHRF1 ctr MBD2=49*;MBD2 confirm=31*
CCCCn1c(=O)c(C=Nc2ccc(Cl)cc2)c(O)n(Cc2ccco2)c1=O | 2 | -6 | -1 | -2
Cc1cc(/C=C2\C(=O)NC(=O)N(c3ccc(F)cc3)C2=O)c(C)n1-c1cccc(C(=O)O)c1 | 4 | 6 | 8 | 0
C#C[C@]1(O)CC[C@H]2[C@@H]3CCC4=CC(=O)CC[C@]4(C)[C@H]3CC[C@@]21C | 0 | 6 | 1 | 2
COc1ccc(-c2nc3ccc(Br)cn3c2CC(=O)N2CCCC2)cc1OC | 0 | 1 | 23* | 8
O=C(NCCN1CCC2(CC1)C(=O)NCN2c1ccccc1)c1ccc(F)c(F)c1 | 0 | 5 | 2 | -2
Cc1ccc2nc(-c3ccc(CN4CCC(n5c(=O)[nH]c6cc(Cl)ccc65)CC4)cc3)c(-c3ccccc3)nc2c1 | -3 | 2 | 0 | -1
Cn1cccc1/C=C1/C(=O)NC(=O)N(Cc2ccc(F)cc2)C1=O | 1 | 2 | 20 | -1
C=CC1C[N+]2(C)CCC1CC2C(O)c1ccnc2ccccc12 (stereo not given) | -1 | 10 | 0 | -2
COc1ccc(CCn2c(O)c(/C=N/N3CCOCC3)c(=O)[nH]c2=O)cc1OC | -4 | 16 | 42* | -1
CC(=O)NCC1=C(c2ccc(S(C)(=O)=O)cc2)C[C@@H]2CC[C@H]1N2CCOc1ccccc1 | -3 | 5 | 0 | -6
CCCCSP1(=S)NCCCO1 (stereo not given) | 0 | -4 | -6 | 38* | UHRF1 ctr MBD2=5;MBD2 confirm=1
SMILES | LEDGF integ inh | TDP2 absorb | UHRF1 MBD2 ctr | MBD2 DNA inh | others
c1ccc(CCN2CCC3CCNC3C2)cc1 (stereo not given) | 7 | -4 | 1 | 3
CN1C(=O)NC(=O)/C(=C/c2ccc([N+](=O)[O-])o2)C1=O | 37* | 9 | 65* | 12
Cc1ccc(OC(=O)N(C)C[C@@H]2OCc3ccccc3-c3c(n(C)c4ccccc34)C(=O)N([C@H](C)CO)C[C@H]2C)cc1 | 3 | 5 | -2 | -1
Clc1cccc(N2Cc3cc(-c4ccccc4)ccc3-n3nncc3C2)c1 | 67* | -4 | 10 | 9
Cc1cc(N2CCNC[C@@H]2C)ccc1N1CCN[C@@H](C)C1 | -3 | 10 | 1 | -2
CC1CCCN(C(=O)CN2C3CCC2CC(O)(c2ccc(F)cc2)C3)C1 (stereo not given) | 4 | 12 | 0 | -2
COC1=CC23CCCN2CCc2cc4c(cc2C3C1O)OCO4 (stereo not given) | -3 | -5 | 43* | 1
COc1ccc(-n2c(O)c(/C=C3\C=Nc4ccc(Br)cc43)c(=O)[nH]c2=O)c(OC)c1 | -4 | 15 | -2 | 28* | UHRF1 ctr MBD2=8;MBD2 confirm=2
CC(C)(C)NC(=O)CN1C(=O)[C@@H](Cc2c[nH]c3ccccc23)N=C(c2ccccc2)c2ccccc21 | 5 | -12 | -4 | -1
c1ccc(-c2cc(-c3ccccc3)[n+](-c3ccccc3)c(-c3ccccc3)c2)cc1 | 2 | 6 | 2 | 13* | UHRF1 ctr MBD2=13;MBD2 confirm=40*
COC(=O)C1C(c2ccc(I)cc2)CC2CCC1N2C (stereo not given) | 1 | -3 | 1 | 4
COCCNC(=O)c1c(N)n(Cc2ccco2)c2nc3ccccc3nc12 | 3 | 7 | -13 | -4
CC(C)c1ccc(N2C(=O)CC(=O)NC2=O)cc1 | -3 | -5 | 4 | 4
O=C1C=C(N2CC2)c2ccccc2C1=O | 39* | 52* | 6 | -13
Cc1ccc(OP(=O)(NCc2ccccc2)Oc2ccc(C)cc2)cc1 | 2 | -9 | 23* | 5
CCN(CC)C(=O)c1ccc2c(c1)C1C=CCC1C(C(=O)O)N2 (stereo not given) | 39* | 8 | 20 | -2
Cc1cccc(N2C(=O)/C(=C/c3ccc(N4CCN(C)CC4)o3)C(=O)NC2=S)c1C | 14* | -4 | 7 | -5
COc1cccc2c1C(=O)c1c(O)c3c(c(O)c1C2=O)CC(O)(C(C)=NO)CC3OC1CC(N)C(O)C(C)O1 (stereo not given) | 0 | -2 | 95* | 109* | UHRF1 ctr MBD2=100*;MBD2 confirm=109*
Cc1cc(N2CCNC[C@H]2C)ccc1N1CCN[C@@H](C)C1 | 3 | -5 | 0 | -2
O=C1NC(=O)N(Cc2ccco2)C(=O)/C1=C/c1cccn1CCOc1ccccc1Cl | 57* | 10 | 50* | 12
CC(=O)N1c2ccccc2C(c2ccccc2)=NCC1C(=O)NC1CCCCC1 (stereo not given) | 2 | 3 | 0 | 0
C[C@H](NC(=O)OCc1ccccc1)[P+](=O)O | -1 | 1 | -3 | 14* | UHRF1 ctr MBD2=7;MBD2 confirm=1
COc1ccc(CN2C(=O)NC(=O)/C(=C/c3ccoc3)C2=O)cc1 | 10 | 11 | 21* | 8
